# Screening results from PubChem.
# Most compounds without a hit are left out; they make up all but 0.97% or so of the library.
# Dynein transport – inhibitors of GR-EGFP nuclear translocation, primary screen, dynein cargo transport inhibitor project, imaging, high-content, 3617.4 mouse cells; test concentration mostly 20 µM; stimulated with dexamethasone, 1 µM; hits give low values; z-score, hits read low; 220,000 compounds, 0.47% hits; AID 1381, 2008;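 active = plate z-score of nuclear minus cytoplasmic receptor signal below a set negative limit, without overly bright fluorescence or cell loss, cut at about -3.5 in these data, passing the limit was not always enough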;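 also: z-score of nuclear minus cytoplasmic ring GR-EGFP intensity difference per well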
#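 Buffer or medium: tetracycline-free induction medium containing charcoal-stripped FBS / Reagent: dexamethasone agonist, 1.0 µM final, for 30 min / Technique: automated 10x imaging of fixed Hoechst-stained cells / Times: induction 48 h, compound 1 h, agonist 30 min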
# Mdm2 ligase inh – MDM2-luciferase reporter signal enhancers, primary screen, MDM2 E3 ligase inhibitor project, cell-based, luminescence, 1536-well; E3 ubiquitin-protein ligase Mdm2 (Homo sapiens), Q00987; cell-based MDM2 ubiquitination luciferase reporter, 2 h; 0 = plate control, 100 = twice control, blank-subtracted; signal enhancement, % at 5 µM; 210,000 compounds, 0.11% hits;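 active = signal enhancement of 30% or more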;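 also: luminescence tracks abundance of the self-degrading MDM2-luciferase fusion protein; higher signal means inhibition of MDM2 E3 ligase activity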
# Target sequence (Q00987 whole entry, looked up, the tested form may be a part): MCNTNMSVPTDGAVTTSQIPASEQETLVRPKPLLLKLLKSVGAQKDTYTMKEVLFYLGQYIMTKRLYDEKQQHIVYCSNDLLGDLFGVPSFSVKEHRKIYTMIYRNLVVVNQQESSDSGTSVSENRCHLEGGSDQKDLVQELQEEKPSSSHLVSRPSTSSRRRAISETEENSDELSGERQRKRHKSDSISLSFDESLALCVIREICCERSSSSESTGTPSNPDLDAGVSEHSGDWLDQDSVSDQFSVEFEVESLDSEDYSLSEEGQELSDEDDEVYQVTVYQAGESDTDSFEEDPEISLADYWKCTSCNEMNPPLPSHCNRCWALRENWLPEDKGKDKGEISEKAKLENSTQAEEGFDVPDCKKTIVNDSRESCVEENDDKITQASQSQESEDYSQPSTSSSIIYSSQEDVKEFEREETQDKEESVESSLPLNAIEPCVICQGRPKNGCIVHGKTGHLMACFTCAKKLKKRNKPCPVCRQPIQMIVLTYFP
#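 Assay system: mammalian cells stably expressing self-ubiquitinating, self-degrading MDM2 E3–luciferase fusion. Quantity: 2000 cells in each well. Medium: DMEM culture medium. Compound dosing: single-point 5 µM. Timing: cell settling 4 h, compound treatment 2 h, both 37 °C. Technique: luciferase luminescence. Read-out basis: percent signal gain over controls, blank-subtracted. Benchmarks: plate controls and plate blanks.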
# B2AR ag – beta2AR agonists driving receptor internalization, primary screen, cell-based, FAP fluorogen, flow cytometry. Am2.2-beta2AR cells. 340,000 compounds, 0.43% hits. Beta-2 adrenergic receptor (Homo sapiens), P07550. AID 504454, 2011. response, % (no concentration beside the values);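 active = response above a set limit, near 3 SD of response in nonfluorescent compounds, cut at about 42% in these data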
# zVAD death inh – inhibitors of zVAD-triggered necroptosis, primary screen, L929 cells; L929 zVAD necroptosis rescue, ATP luminescence, 24 h; with zVAD 60 µM; viability rescue, % at 10 µM; 220,000 compounds, 0.38% hits; AID 1377, 2008;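 active = activation, scaled between plate controls, above about 75%, limit read from the data; inactive = activation under that limit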;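 also: 0% = zVAD with DMSO and 100% = DMSO alone without zVAD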
# TNF necrop inh – inhibitors of TNF-alpha triggered necroptosis, primary screen, cell-based, Jurkat FADD-/-, single concentration; Jurkat FADD-/- TNF necroptosis rescue, ATP luminescence, 24 h; 0 = TNF only, 100 = no-TNF cells; activation (protection from cell death), % at 10 µM; AID 463075, 2010; 220,000 compounds, 0.068% hits;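 active = activation, meaning protection from cell death, of at least 50% relative to plate controls; inactive = activation below 50%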;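 also: necroptosis triggered by 40 ng/mL TNF-alpha added together with compound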
# * = called active by the depositor; . = not tested or not shown.
SMILES,Dynein transport,Mdm2 ligase inh,B2AR ag,zVAD death inh,TNF necrop inh
CC1CCc2c(sc3nc(C(C)(C)C)nc(N4CCN(C(=O)CCl)CC4)c23)C1 (stereo unspecified),.,.,50.4*,.,.
CN(NC(=O)c1ccccc1)c1ncc(C(F)(F)F)cc1Cl,0.205,-18.8,-3.2,-0.3,-0.1
CCOC(=O)C1CCCN(C(=O)c2ccc(CNc3c(N4CCC(C)CC4)c(=O)c3=O)cc2)C1 (stereo unspecified),-1.05,91.5*,-6.4,2.5,0.0
CCOC(=O)COc1ccc(C2CC(C)=NN2c2ccccc2)cc1 (stereo unspecified),-0.173,32.5*,11.3,8.3,1.8
NCCNc1ccc([N+](=O)[O-])cc1,-0.165,-14.4,0.2,0.1,0.7
CC(Sc1nc(-c2ccccc2)cc(C(F)(F)F)n1)C(=O)NCc1ccco1 (stereo unspecified),-0.434,-14.7,5.7,0.3,0.1
COc1ccc(C2(C)NC(=O)N(CC(=O)Nc3ccc4[nH]c(=O)[nH]c4c3)C2=O)cc1 (stereo unspecified),.,.,7.4,.,.
Cc1cc(C(=O)CCl)c(C)n1-c1cccc([N+](=O)[O-])c1,-3.01,-28.4,6.3,-2.5,-13.0
O=[N+]([O-])c1ccc(Nc2ccccc2F)nc1,-0.545,-6.4,0.1,50.0,72.9*
Cn1cnc2nc(Cl)nc(Cl)c21,.,.,61.6*,.,.
COc1cccc(/C=N/N2CCN(c3ccncc3S(=O)(=O)N3CCCCC3)CC2)c1,-0.985,-22.1,74.6*,0.8,4.4
CCSc1ccc([C@@H]2[C@@H]3C(=O)N(C)C(=O)[C@@H]3[C@]3(C(=O)OC)CCCCN23)cc1OC,.,.,-4.0,.,.
Cn1nc(-c2ccccn2)nc2c(=O)n(C)c(=O)nc1-2,-0.627,.,73.8*,8.6,-24.9
Nc1nc2c(s1)CCc1c-2cnn1-c1ccccc1,-6.01*,-19.0,25.5,3.0,-5.7
COc1ccc(/C=N/NC(=O)c2cc3cc(OC)c(OC)cc3[nH]2)cc1,.,.,-0.5,.,.
O=C(Nc1cccc2ccccc12)N1N=CCC1c1ccccc1 (stereo unspecified),0.554,-18.0,1.0,-0.3,64.4*
CC1(C)C(/C=C/C=C/C=C/C=C2\N(CCCCS(=O)(=O)O)c3ccc4ccccc4c3C2(C)C)=[N+](CCCCS(=O)(=O)[O-])c2ccc3ccccc3c21,.,.,57.5*,.,.
COC(=O)C1=CN(Cc2cccs2)C=C(C(=O)OC)C1c1cccc(O)c1,-0.575,5.0,-0.9,-0.7,-1.3
Cc1ccc(Sc2cc(NCCCO)c([N+](=O)[O-])c3nonc23)cc1,0.682,.,19.4,32.9,-1.7
COc1ccc(C2=CC(=O)C=CC2=O)cc1,-6.34*,.,.,-0.7,-20.6
COc1ccc(N2C(=NC(=O)C3CCCCC3)SC3CS(=O)(=O)CC32)cc1OC (stereo unspecified),.,.,-2.0,.,.
CCN(CC)CCNC(=O)CSc1c2c(nc3cc(Cl)ccc13)CCCC2,-3.93*,-15.9,8.0,34.2,2.8
COc1ccc(C(=O)N=C2SC3CS(=O)(=O)CC3N2c2ccc(N(C)C)cc2)cc1OC (stereo unspecified),.,.,54.3*,.,.
CC(=O)OC(C(=O)NC1CCCCC1)c1ccc(Cl)c(Cl)c1 (stereo unspecified),0.474,-14.1,-2.0,2.7,69.5*
COc1cc(S(=O)(=O)Nc2ccccc2C)ccc1Cl,-0.803,-17.1,-4.9,-0.2,1.8
Cc1ccccc1NC(=O)c1ccccc1-c1ccccc1,.,.,-1.9,.,.
COC(=O)[C@@]1(Cc2ccc(OC)cc2)[C@@H]2C(=CC(=O)[C@H]2CC(=O)C(=O)N2CCCC2)CN1C(=O)c1ccccc1,-4.74*,.,17.4,0.9,-14.8
O=C1NC[C@H](c2ccccc2)OC(=O)[C@@H](Cc2ccc(F)cc2)CC/C=C/C[C@H]1CC(=O)N(CCO)Cc1ccccc1,.,.,16.8,.,.
COC(=O)c1ccccc1NC(=O)c1nc(S(=O)(=O)Cc2ccccc2)ncc1Cl,.,.,51.9*,.,.
O=C(COc1ccc(Cl)cc1)N1CCCCC1,-0.157,-13.9,5.2,0.7,3.1
